Published values from different studies.
Effect on: cell growth or viability

CC(C)c1ccccc1[C@@H]1CCCN1C1CC2(CCN(c3ccc(C(=O)NS(=O)(=O)c4ccc(NC[C@H]5CC[C@](C)(O)CC5)c([N+](=O)[O-])c4)c(Oc4cnc5[nH]ccc5c4)c3)CC2)C1
IC50 (OCI-Ly10; ATP luminescence; 48 h): 0.0026 µM

C=CC(=O)NC1CCN(c2ncc3ncnc(Nc4ccc(Oc5ccc6c(c5)ncn6C)c(C)c4)c3n2)CC1
EC50 (Daoy): 0.0744 µM

CC1(C)CCC(CN2CCN(c3ccc(C(=O)NS(=O)(=O)c4ccc(NCC5CCOCC5)c([N+](=O)[O-])c4)c(Oc4cnc5[nH]ccc5c4)c3)CC2)=C(c2ccc(Cl)cc2)C1
IC50 (OCI-Ly10; ATP luminescence; 48 h): 0.019 µM

COc1cc2nc(N3CCN(C(=O)c4ccco4)CC3)nc(N)c2cc1OC
IC50 (SUNE1; MTT; 48 h): 27.4 µM

O=C(NO)c1ccc(CNc2nc3cccc(-c4ccc5c(c4)OCO5)n3n2)cc1
GI50 (KM12; SRB): 0.56 µM

CO[C@]12C[C@@H](COC(=O)c3cncc(Br)c3)CN(C)[C@@H]1Cc1cn(C)c3cccc2c13
IC50 (SUNE1; MTT; 48 h): 12.2 µM

Cc1c(C(=O)O)ccc2c3n(nc12)[C@@H]1[C@H](C3)N(CC2CC2)[C@@]2(C(=O)Nc3cc(Cl)ccc32)[C@H]1c1cccc(Cl)c1F
GI50 (UACC-812; resazurin): 0.027 µM

O=C(Nc1cnn2ccc(N3CCC[C@@H]3c3cc(F)ccc3F)nc12)N1CC[C@H](O)C1
IC50 (KM12; ATP luminescence; 72 h): 0.01 µM
